How the values were obtained:
[1] = target: T1, 5-hydroxytryptamine receptor 1A (Rattus norvegicus, UniProt P19327); test: Binding affinity to 5-hydroxytryptamine 1A receptor in rat hippocampus membranes,3H-8-OH-DPAT and buspirone for nonspecific binding (NSB); assay type: cell membranes
T1 sequence (P19327 whole entry): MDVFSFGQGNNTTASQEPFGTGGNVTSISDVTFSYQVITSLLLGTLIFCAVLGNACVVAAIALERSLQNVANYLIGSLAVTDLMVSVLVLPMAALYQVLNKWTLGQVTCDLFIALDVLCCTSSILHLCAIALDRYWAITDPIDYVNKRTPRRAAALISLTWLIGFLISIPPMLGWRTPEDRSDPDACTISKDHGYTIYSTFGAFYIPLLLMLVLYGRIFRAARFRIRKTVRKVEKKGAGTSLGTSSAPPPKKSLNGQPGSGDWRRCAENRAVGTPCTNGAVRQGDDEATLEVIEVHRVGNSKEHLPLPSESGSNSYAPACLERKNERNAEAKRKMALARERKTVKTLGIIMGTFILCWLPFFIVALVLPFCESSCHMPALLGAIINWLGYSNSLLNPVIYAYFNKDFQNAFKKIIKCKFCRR

[2] = target: T2, 5-hydroxytryptamine receptor 1B (Rattus norvegicus, UniProt P28564); test: Binding affinity to 5-HT1B receptors using rat cortex+striatum + globus pallidus,[3H]-5-OH-tryptamine, and serotonin for NSB
In short: (§1)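 Membranes from rat cortex plus striatum plus globus pallidus; [3H]-5-OH-tryptamine as radioligand at roughly its KD; serotonin defines nonspecific binding. Competition binding; IC50 taken as concentration inhibiting 50% of specific binding.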

[3] = Binding affinity to 5-hydroxytryptamine 2 receptor using calf frontal cortex, [3H]- ketanserin, and spiperone for NSB; parameters: species or system Bos taurus
In short: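 Calf frontal cortex; [3H]ketanserin near its KD; nonspecific binding with spiperone. Competition binding; IC50 = concentration inhibiting 50% of specific binding.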

[4] = target: T3, Serotonin 3 receptor (5HT3) (Mus musculus, UniProt Q9JHJ5+P23979); test: Displacement of [3H]-BRC 36694 from 5-hydroxytryptamine 3 receptor in NG108-15 cells; assay type: cell-based
T3 sequence (Q9JHJ5 whole entry): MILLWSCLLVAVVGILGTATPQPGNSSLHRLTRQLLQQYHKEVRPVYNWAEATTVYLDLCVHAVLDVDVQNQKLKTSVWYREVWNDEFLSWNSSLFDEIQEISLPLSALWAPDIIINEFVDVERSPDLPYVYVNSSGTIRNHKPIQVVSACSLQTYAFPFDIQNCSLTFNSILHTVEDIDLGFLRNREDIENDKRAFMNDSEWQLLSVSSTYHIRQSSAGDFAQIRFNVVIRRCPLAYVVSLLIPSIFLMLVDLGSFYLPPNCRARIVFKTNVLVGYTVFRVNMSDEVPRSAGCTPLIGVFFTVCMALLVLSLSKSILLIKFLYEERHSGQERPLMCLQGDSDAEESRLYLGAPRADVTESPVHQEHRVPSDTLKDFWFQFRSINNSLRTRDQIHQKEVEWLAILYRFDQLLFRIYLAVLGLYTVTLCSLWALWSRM
T3 sequence (P23979 whole entry): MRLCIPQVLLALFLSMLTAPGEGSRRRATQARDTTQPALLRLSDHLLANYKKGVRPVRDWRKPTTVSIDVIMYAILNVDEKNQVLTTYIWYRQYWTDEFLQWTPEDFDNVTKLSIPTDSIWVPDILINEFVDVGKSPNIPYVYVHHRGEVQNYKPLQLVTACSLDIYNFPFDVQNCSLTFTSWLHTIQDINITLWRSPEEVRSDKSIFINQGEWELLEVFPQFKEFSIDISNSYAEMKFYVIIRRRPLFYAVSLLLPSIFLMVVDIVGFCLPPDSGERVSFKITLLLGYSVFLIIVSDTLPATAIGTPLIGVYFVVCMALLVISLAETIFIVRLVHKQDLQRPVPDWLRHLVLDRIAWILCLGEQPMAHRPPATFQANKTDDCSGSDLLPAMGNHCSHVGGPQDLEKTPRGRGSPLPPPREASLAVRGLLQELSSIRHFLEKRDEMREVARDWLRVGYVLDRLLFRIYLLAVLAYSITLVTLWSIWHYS
In short: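 NG108-15 cells; [3H]-BRC 36694 at approximately its KD; ICS 205930 for nonspecific binding. Competition binding expressed as IC50 against specific binding.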

D(2) dopamine receptor = D(2) dopamine receptor (Bos taurus, UniProt P20288); test: Displacement of [3H]SDZ-205-501 from Dopamine receptor D2 in calf caudate nucleus.
In short: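 Calf caudate nucleus; [3H]SDZ205-501 near its KD; butaclamol for nonspecific binding. Competition binding; IC50 for 50% inhibition of specific binding.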

[5] = Displacement of [3H]raclopride from Dopamine receptor […] of calf striatum; parameters: species or system Bos taurus
In short: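 Calf striatum; [3H]raclopride at about its KD; haloperidol for nonspecific binding. Competition assay reporting IC50 (50% inhibition of specific binding).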

Rattus norvegicus [6] = organism: Rattus norvegicus; test: Effect of enantiomeric compound on adenylate cyclase activity in rat hippocampus at 10e-7 M; assay type: functional
In short: (§2)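 Rat hippocampal membranes incubated 20 min at 30 °C with forskolin 10 μM, [α-32P]ATP 0.1 μM and test compound. Activity measured as conversion to [32P]cAMP (nM/mg protein/20 min), given as % of control. Mean ± standard error of three determinations in two experiments; Student's t-test versus 100%, p < 0.05.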

[7] = target: T1, 5-hydroxytryptamine receptor 1A; test: Compound was evaluated for binding affinity on 5-hydroxytryptamine 1A receptor in rat hippocampus membranes,3H-8-OH-DPAT and buspirone for nonspecific binding; assay type: cell membranes
In short: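 Rat hippocampal membranes in competition binding against [³H]-8-OH-DPAT, with the radioligand at roughly its KD. […] IC50 was taken as the concentration inhibiting 50% of specific binding.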

Rattus norvegicus [8] = organism: Rattus norvegicus; test: Effect of compound on Forskolin-Activated Adenylate Cyclase in Rat Hippocampi at 0 M conc; assay type: functional; in short: as §2
Rattus norvegicus [9] = organism: Rattus norvegicus; test: Effect of compound on Forskolin-Activated Adenylate Cyclase in Rat Hippocampi at 10e-10 M conc; assay type: functional; in short: as §2
Rattus norvegicus [10] = organism: Rattus norvegicus; test: Effect of compound on Forskolin-Activated Adenylate Cyclase in Rat Hippocampi at 10e-6 M conc; assay type: functional; in short: as §2
Rattus norvegicus [11] = organism: Rattus norvegicus; test: Effect of compound on Forskolin-Activated Adenylate Cyclase in Rat Hippocampi at 10e-8 M conc (p<0.05); assay type: functional; in short: as §2
Rattus norvegicus [12] = organism: Rattus norvegicus; test: Effect of compound on Forskolin-Activated Adenylate Cyclase in Rat Hippocampi at 10e-9 M conc; assay type: functional; in short: as §2
Rattus norvegicus [13] = organism: Rattus norvegicus; test: Effects of enantiomeric compound on adenylate cyclase activity in rat hippocampus; assay type: functional; in short: as §2
Rattus norvegicus [14] = organism: Rattus norvegicus; test: Effects of enantiomeric compound on adenylate cyclase activity in rat hippocampus at 1 micro M conc; assay type: functional; in short: as §2
Rattus norvegicus [15] = organism: Rattus norvegicus; test: Effect of compound on Forskolin-Activated Adenylate Cyclase in Rat Hippocampi at 10e-7 M conc; assay type: functional; in short: as §2
Rattus norvegicus [16] = organism: Rattus norvegicus; test: Effects of enantiomeric compound on adenylate cyclase activity in rat hippocampus at 1 uM; assay type: functional; in short: as §2
Rattus norvegicus [17] = organism: Rattus norvegicus; test: Effects of enantiomeric compound on adenylate cyclase activity in rat hippocampus at 10e-5 M; assay type: functional; in short: as §2
Rattus norvegicus [18] = organism: Rattus norvegicus; test: Effects of enantiomeric compound on adenylate cyclase activity in rat hippocampus at 10e-6 M; assay type: functional; in short: as §2
Rattus norvegicus [19] = organism: Rattus norvegicus; test: Effects of enantiomeric compound on adenylate cyclase activity in rat hippocampus at 10e-7 M; assay type: functional; in short: as §2
Rattus norvegicus [20] = organism: Rattus norvegicus; test: Effects of enantiomeric compound on adenylate cyclase activity in rat hippocampus at 10e-8 M; assay type: functional; in short: as §2
[21] = target: T2, 5-hydroxytryptamine receptor 1B; test: Compound was evaluated for binding affinity on 5-HT1B receptors using rat cortex+striatum+ globus pallidus,[ 3H]-5-OH-tryptamine, and serotonin for NSB.; assay type: tissue-based; in short: as §1

T2 sequence (P28564 whole entry): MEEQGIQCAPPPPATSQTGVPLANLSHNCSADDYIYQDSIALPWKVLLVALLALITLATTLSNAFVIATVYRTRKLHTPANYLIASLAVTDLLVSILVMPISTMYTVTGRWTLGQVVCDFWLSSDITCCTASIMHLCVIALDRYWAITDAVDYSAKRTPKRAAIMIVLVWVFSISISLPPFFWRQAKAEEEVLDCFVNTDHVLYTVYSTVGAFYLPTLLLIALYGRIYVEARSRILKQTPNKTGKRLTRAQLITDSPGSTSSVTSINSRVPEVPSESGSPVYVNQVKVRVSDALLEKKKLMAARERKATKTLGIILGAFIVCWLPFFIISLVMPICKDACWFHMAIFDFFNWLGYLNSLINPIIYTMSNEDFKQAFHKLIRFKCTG
D(2) dopamine receptor, sequence (P20288 whole entry): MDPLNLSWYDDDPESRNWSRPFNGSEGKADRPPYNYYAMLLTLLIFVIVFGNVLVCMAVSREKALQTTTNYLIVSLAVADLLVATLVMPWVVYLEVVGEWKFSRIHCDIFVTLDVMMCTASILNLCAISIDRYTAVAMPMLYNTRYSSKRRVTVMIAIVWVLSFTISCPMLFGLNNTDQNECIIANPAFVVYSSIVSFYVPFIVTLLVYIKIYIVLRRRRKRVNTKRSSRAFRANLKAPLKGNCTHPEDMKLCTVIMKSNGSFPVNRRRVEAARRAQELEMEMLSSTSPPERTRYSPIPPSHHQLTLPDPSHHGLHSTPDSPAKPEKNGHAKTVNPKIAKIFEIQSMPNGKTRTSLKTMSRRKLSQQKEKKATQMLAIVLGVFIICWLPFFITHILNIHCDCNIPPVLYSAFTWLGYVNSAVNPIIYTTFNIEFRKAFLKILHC

Compound	IC50 [1]	IC50 [2]	IC50 [3]	IC50 [4]	IC50 (D(2) dopamine receptor)	IC50 [5]	also measured
COc1cccc2c1CC1(CCCCN1CCCCN1C(=O)CC3(CCCC3)CC1=O)CO2 (stereo not drawn)	0.00881 µM	2.21 µM	2.91 µM	41.4 µM	2.84 µM	23.4 µM	–
CCCN1CCCCC12COc1cccc(OC)c1C2 (stereo not drawn)	0.42 µM	69.1 µM	41.4 µM	14.9 µM	14.7 µM	100 µM	–
O=C1CC2(CCCC2)CC(=O)N1CCCCN1CCN(c2ncccn2)CC1 [BUSPIRONE]	–	–	10 µM	–	–	270 µM	–
COc1cccc2c1CC1(CCCN1C(C)=O)CO2 (stereo not drawn)	81.4 µM	246 µM	> 100 µM	> 100 µM	–	–	–
COc1cccc2c1CC1(CCCN1CCCCN1C(=O)CC3(CCCC3)CC1=O)CO2 (racemic)	–	–	–	–	–	–	Effect (Rattus norvegicus [6]): 80%
CCCN(CCC)C1CCc2cccc(O)c2C1 (stereo not drawn) [8-OH-DPAT]	–	–	49 µM	–	–	–	–
CCCN1CCCC12COc1cccc(O)c1C2 (stereo not drawn)	–	> 100 µM	364 µM	7.93 µM	71.4 µM	> 1000 µM	IC50 [7]: 0.0385 µM
CCCN(CCC)C1COc2cccc(OC)c2C1 (stereo not drawn)	–	–	60 µM	–	–	–	–
CCCN1C(=O)CCC12COc1cccc(OC)c1C2 (stereo not drawn)	14.2 µM	> 100 µM	793 µM	> 100 µM	–	–	–
CCCN(CCCCN1C(=O)CC2(CCCC2)CC1=O)C1COc2cccc(OC)c2C1 (stereo in doubt; 2)	–	–	1 µM	–	–	–	–
O=C1c2ccccc2S(=O)(=O)N1CCCCN1CCN(c2ncccn2)CC1 [IPSAPIRONE]	–	–	7.5 µM	–	–	–	–
CCCN1CCCC12COc1cccc(OC)c1C2 (stereo not drawn)	0.0746 µM	11 µM	112 µM	3.59 µM	6.55 µM	120 µM	–
COc1cccc2c1CC1(CCCN1CCCCN1C(=O)CC3(CCCC3)CC1=O)CO2 (single isomer, unassigned; (+))	0.00672 µM	1.3 µM	0.886 µM	12.1 µM	1.31 µM	22.4 µM	Effect (Rattus norvegicus [8]): 100%; Effect (Rattus norvegicus [9]): 97%; Effect (Rattus norvegicus [10]): 82%; Effect (Rattus norvegicus [11]): 88%; Effect (Rattus norvegicus [12]): 91%; Effect (Rattus norvegicus [13]): 98%; Effect (Rattus norvegicus [14]): 79%; Effect (Rattus norvegicus [15]): 84%
CCCN(CCCCN1C(=O)CC2(CCCC2)CC1=O)C1COc2cccc(OC)c2C1 (single isomer, unassigned; (-))	–	–	5 µM	–	–	–	–
COc1cccc2c1CC1(CCCN1)CO2 (stereo not drawn)	0.298 µM	4.4 µM	71.4 µM	10.2 µM	–	–	–
COc1cccc2c1CC1(CCCN1CCCCN1C(=O)CC3(CCCC3)CC1=O)CO2 (stereo in doubt; 11a)	0.0106 µM	3.8 µM	6.61 µM	30.7 µM	–	–	–
COc1cccc2c1CC1(CCC(=O)N1)CO2 (stereo not drawn)	4.37 µM	> 10 µM	> 100 µM	> 100 µM	–	–	–
COc1cccc2c1CC1(CCCCN1CCCCNS(=O)(=O)c1ccc(C)cc1)CO2 (stereo not drawn)	0.068 µM	51.1 µM	21.1 µM	118 µM	4.22 µM	38 µM	–
O=C1CC2(CCCC2)CC(=O)N1CCCCN1CCCC12COc1ccccc1C2 (stereo not drawn)	0.178 µM	3.8 µM	5.95 µM	12.5 µM	–	–	–
CCCN1CCCC12COc1ccccc1C2 (stereo not drawn)	1.3 µM	> 1000 µM	233 µM	14.5 µM	–	–	–
COc1cccc2c1CC1(CCCN1CCCCN1C(=O)CC3(CCCC3)CC1=O)CO2 (single isomer, unassigned; (-))	–	31.1 µM	13.9 µM	10.6 µM	11.3 µM	23.3 µM	Effect (Rattus norvegicus [13]): 101%; Effect (Rattus norvegicus [16]): 101%; Effect (Rattus norvegicus [17]): 81%; Effect (Rattus norvegicus [18]): 86%; Effect (Rattus norvegicus [19]): 92%; Effect (Rattus norvegicus [20]): 98%
COc1cccc2c1CC1(CCCCN1CCCCNC(=O)c1ccc(F)cc1)CO2 (stereo not drawn)	0.0628 µM	–	8.39 µM	66.5 µM	4.3 µM	38.3 µM	IC50 [21]: 11.2 µM
CCCN(CCCCN1C(=O)CC2(CCCC2)CC1=O)C1COc2cccc(OC)c2C1 (single isomer, unassigned; (+))	–	–	3 µM	–	0.02 µM	–	–
CCCN1CCCC12COc1cccc(OCCCCN3C(=O)CC4(CCCC4)CC3=O)c1C2 (stereo not drawn)	0.101 µM	2.7 µM	67.3 µM	3.97 µM	–	–	–

From ChEMBL document CHEMBL1129453, “3-amino-3,4-dihydro-2H-1-benzopyran derivatives as 5-HT1A receptor ligands and potential anxiolytic agents. 2. Synthesis and quantitative structure-activity relationship studies of spiro[pyrrolidine- and piperidine-2,3'(2'H)-benzopyrans]” (J Med Chem, 1996)
